According to ChEMBL document CHEMBL3102784, “Salicylanilide diethyl phosphates: synthesis, antimicrobial activity and cytotoxicity” (Bioorg Med Chem, 2014):
Converted amounts (≈) assume the structure as drawn. The source made the active and inactive calls. The rule behind the calls is not given here.

Legend:
Aspergillus fumigatus [1] = assay: Antifungal activity against Aspergillus fumigatus 231 after 48 hrs by broth microdilution method; format: functional; details: Aspergillus fumigatus, 231, 48 h
Procedure, shortened: (§1)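 Broth microdilution in RPMI 1640 with glutamine, fluconazole as reference. For yeasts, MIC is ≥80% growth reduction (IC80) versus control. For filamentous fungi, the value is expressed as IC50. Readings at 24 and 48 h.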

Pichia kudriavzevii [2] = assay: Antifungal activity against Candida krusei E28 after 48 hrs by broth microdilution method; format: functional; details: E28, 48 h; procedure, shortened: as §1
Lichtheimia corymbifera [3] = assay: Antifungal activity against Absidia corymbifera 272 after 48 hrs by broth microdilution method; format: functional; details: Lichtheimia corymbifera, 272, 48 h; procedure, shortened: as §1
Candida albicans [4] = assay: Antifungal activity against Candida albicans ATCC 44859 after 24 hrs by broth microdilution method; format: functional; details: ATCC 44859, 24 h; procedure, shortened: as §1
Trichosporon asahii [5] = assay: Antifungal activity against Trichosporon asahii 1188 after 48 hrs by broth microdilution method; format: functional; details: Trichosporon asahii, 1188, 48 h; procedure, shortened: as §1
Mycobacterium kansasii [6] = assay: Antimycobacterial activity against Mycobacterium kansasii 6509/96 after 21 days; format: functional; details: 6509/96, 504 h
Procedure, shortened: (§2)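 Micromethod MIC in Šula's semisynthetic medium at 37 °C. Compounds added in DMSO at 1000 down to 0.032 µmol/L. Isoniazid standard in sterile water at 0.5–250 µmol/L. Inocula: H37Rv 10^3, M. avium 10^5, M. kansasii 10^4. Read at 14 and 21 d, plus 7 d for M. kansasii.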

Nakaseomyces glabratus = assay: Antifungal activity against Candida glabrata 20/I at 500 micromol/L after 24 to 48 hrs by broth microdilution method; format: functional, organism-based; procedure, shortened: as §1
Mycobacterium avium [7] = assay: Antimycobacterial activity against isoniazid, rifampicin, ethambutol and ofloxacin-resistant Mycobacterium avium My 330/88 after 14 days; format: functional; details: My 330/88, 336 h; procedure, shortened: as §2
Trichosporon asahii [8] = assay: Antifungal activity against Trichosporon asahii 1188 after 24 hrs by broth microdilution method; format: functional; details: Trichosporon asahii, 1188, 24 h; procedure, shortened: as §1
Mycobacterium kansasii [9] = assay: Antimycobacterial activity against Mycobacterium kansasii My 235/80 after 14 days; format: functional; details: My 235/80, 336 h; procedure, shortened: as §2
Escherichia coli = assay: Antibacterial activity against Escherichia coli CCM 4517 at 500 micromol/L after 24 to 48 hrs by broth microdilution method; format: functional, organism-based
Procedure, shortened: (§3)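 Broth microdilution in Mueller–Hinton broth, compounds dissolved in DMSO, tested over a dilution series from 500 downward. MIC taken as ≥95% growth reduction (IC95) versus drug-free control. Benzylpenicillin comparator. Readings at 24 and 48 h.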

Mycobacterium avium [10] = assay: Antimycobacterial activity against isoniazid, rifampicin, ethambutol and ofloxacin-resistant Mycobacterium avium My 330/88 after 21 days; format: functional; details: My 330/88, 504 h; procedure, shortened: as §2
Staphylococcus aureus [11] = assay: Antibacterial activity against Staphylococcus aureus CCM 4516/08 after 24 hrs by broth microdilution method; format: functional; details: CCM 4516/08, 24 h; procedure, shortened: as §3
Pseudomonas aeruginosa = assay: Antibacterial activity against Pseudomonas aeruginosa CCM 1961 at 500 micromol/L after 24 to 48 hrs by broth microdilution method; format: functional, organism-based; procedure, shortened: as §3
Staphylococcus aureus [12] = assay: Antibacterial activity against methicillin-resistant Staphylococcus aureus H 5996/08 after 48 hrs by broth microdilution method; format: functional; details: H 5996/08, 48 h; procedure, shortened: as §3
Enterococcus sp. = assay: Antibacterial activity against Enterococcus sp. J 14365/08 at 500 micromol/L after 24 to 48 hrs by broth microdilution method; format: functional, organism-based; procedure, shortened: as §3
[13] = tested on: Staphylococcus epidermidis; assay: Antibacterial activity against Staphylococcus epidermidis H 6966/08 after 24 hrs by broth microdilution method; format: functional; details: H 6966/08, 24 h; procedure, shortened: as §3
Mycobacterium kansasii [14] = assay: Antimycobacterial activity against Mycobacterium kansasii 6509/96 after 14 days; format: functional; details: 6509/96, 336 h; procedure, shortened: as §2
Staphylococcus aureus [15] = assay: Antibacterial activity against methicillin-resistant Staphylococcus aureus H 5996/08 after 24 hrs by broth microdilution method; format: functional; details: H 5996/08, 24 h; procedure, shortened: as §3
[16] = tested on: Trichophyton mentagrophytes; assay: Antifungal activity against Trichophyton mentagrophytes 445 after 120 hrs by broth microdilution method; format: functional; details: Trichophyton mentagrophytes, 445, 120 h
Procedure, shortened: (§4)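 Filamentous dermatophyte tested by broth microdilution in RPMI 1640 with glutamine, fluconazole as reference. Value expressed as IC50 relative to growth control. Read at 72 and 120 h.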

[17] = tested on: Mycobacterium tuberculosis; assay: Antimycobacterial activity against Mycobacterium tuberculosis H37Rv My 331/88 after 14 days; format: functional; details: H37Rv My 331/88, 336 h; procedure, shortened: as §2
Klebsiella pneumoniae [18] = assay: Antibacterial activity against Klebsiella pneumoniae D 11750/08 at 500 micromol/L after 24 to 48 hrs by broth microdilution method; format: functional, organism-based; procedure, shortened: as §3
Mycobacterium kansasii [19] = assay: Antimycobacterial activity against Mycobacterium kansasii 6509/96 after 7 days; format: functional; details: 6509/96, 168 h; procedure, shortened: as §2
Lichtheimia corymbifera [20] = assay: Antifungal activity against Absidia corymbifera 272 after 24 hrs by broth microdilution method; format: functional; details: Lichtheimia corymbifera, 272, 24 h; procedure, shortened: as §1
Candida tropicalis = assay: Antifungal activity against Candida tropicalis 156 at 500 micromol/L after 24 to 48 hrs by broth microdilution method; format: functional, organism-based; procedure, shortened: as §1
Aspergillus fumigatus [21] = assay: Antifungal activity against Aspergillus fumigatus 231 after 24 hrs by broth microdilution method; format: functional; details: Aspergillus fumigatus, 231, 24 h; procedure, shortened: as §1
Klebsiella pneumoniae [22] = assay: Antibacterial activity against ESBL-positive Klebsiella pneumoniae J 14368/08 at 500 micromol/L after 24 to 48 hrs by broth microdilution method; format: functional, organism-based; procedure, shortened: as §3
Candida albicans [23] = assay: Antifungal activity against Candida albicans ATCC 44859 after 48 hrs by broth microdilution method; format: functional; details: ATCC 44859, 48 h; procedure, shortened: as §1
Pichia kudriavzevii [24] = assay: Antifungal activity against Candida krusei E28 after 24 hrs by broth microdilution method; format: functional; details: E28, 24 h; procedure, shortened: as §1
[25] = tested on: Trichophyton mentagrophytes; assay: Antifungal activity against Trichophyton mentagrophytes 445 after 72 hrs by broth microdilution method; format: functional; details: Trichophyton mentagrophytes, 445, 72 h; procedure, shortened: as §4
HepG2 = assay: Cytotoxicity against human HepG2 cells after 24 hrs by CellTiter assay; format: cell-based; details: HepG2, 24 h
Procedure, shortened: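 HepG2 cells (passage 27–33) in MEM with 10% FBS, L-glutamine and NEAA, seeded at 1×10^4 per well. Treated next day with compounds at 0.1–100 µM (or 0.1–25 µmol/L), triplicates, <1% DMSO, for 24 h at 37 °C, 5% CO2. MTS reagent added for 2 h, absorbance read at 490 nm. IC50 taken against untreated (100%) and 10% DMSO (0%) controls.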

[26] = tested on: Staphylococcus epidermidis; assay: Antibacterial activity against Staphylococcus epidermidis H 6966/08 after 48 hrs by broth microdilution method; format: functional; details: H 6966/08, 48 h; procedure, shortened: as §3
[27] = tested on: Mycobacterium tuberculosis; assay: Antimycobacterial activity against Mycobacterium tuberculosis H37Rv My 331/88 after 21 days; format: functional; details: H37Rv My 331/88, 504 h; procedure, shortened: as §2
Mycobacterium kansasii [28] = assay: Antimycobacterial activity against Mycobacterium kansasii My 235/80 after 7 days; format: functional; details: My 235/80, 168 h; procedure, shortened: as §2
Staphylococcus aureus [29] = assay: Antibacterial activity against Staphylococcus aureus CCM 4516/08 after 48 hrs by broth microdilution method; format: functional; details: CCM 4516/08, 48 h; procedure, shortened: as §3
Mycobacterium kansasii [30] = assay: Antimycobacterial activity against Mycobacterium kansasii My 235/80 after 21 days; format: functional; details: My 235/80, 504 h; procedure, shortened: as §2

Which results are given for CCOP(=O)(OCC)Oc1ccc(Cl)cc1C(=O)Nc1ccc(Cl)cc1?
MIC50 (Aspergillus fumigatus [1]): > 500 µM; MIC80 (Pichia kudriavzevii [2]): > 500 µM; MIC50 (Lichtheimia corymbifera [3]): > 500 µM; MIC80 (Candida albicans [4]): > 500 µM; MIC80 (Trichosporon asahii [5]): > 500 µM; MIC (Mycobacterium kansasii [6]): 8 µM (≈ 3.35 µg/mL); Activity (Nakaseomyces glabratus): inactive; MIC (Mycobacterium avium [7]): 8 µM (≈ 3.35 µg/mL); MIC80 (Trichosporon asahii [8]): > 500 µM; MIC (Mycobacterium kansasii [9]): 8 µM (≈ 3.35 µg/mL); Activity (Escherichia coli): inactive; MIC (Mycobacterium avium [10]): 8 µM (≈ 3.35 µg/mL); MIC95 (Staphylococcus aureus [11]): 62.5 µM (≈ 26.1 µg/mL); Activity (Pseudomonas aeruginosa): inactive; MIC95 (Staphylococcus aureus [12]): 250 µM (≈ 105 µg/mL); Activity (Enterococcus sp.): inactive; MIC95 [13]: 125 µM (≈ 52.3 µg/mL); MIC (Mycobacterium kansasii [14]): 8 µM (≈ 3.35 µg/mL); MIC95 (Staphylococcus aureus [15]): 125 µM (≈ 52.3 µg/mL); MIC50 [16]: 500 µM (≈ 209 µg/mL); MIC [17]: 4 µM (≈ 1.67 µg/mL); Activity (Klebsiella pneumoniae [18]): inactive; MIC (Mycobacterium kansasii [19]): 8 µM (≈ 3.35 µg/mL); MIC50 (Lichtheimia corymbifera [20]): > 500 µM; Activity (Candida tropicalis): inactive; MIC50 (Aspergillus fumigatus [21]): > 500 µM; Activity (Klebsiella pneumoniae [22]): inactive; MIC80 (Candida albicans [23]): > 500 µM; MIC80 (Pichia kudriavzevii [24]): > 500 µM; MIC50 [25]: 500 µM (≈ 209 µg/mL); IC50 (HepG2): 13 µM; MIC95 [26]: 250 µM (≈ 105 µg/mL); MIC [27]: 4 µM (≈ 1.67 µg/mL); MIC (Mycobacterium kansasii [28]): 8 µM (≈ 3.35 µg/mL); MIC95 (Staphylococcus aureus [29]): 125 µM (≈ 52.3 µg/mL); MIC (Mycobacterium kansasii [30]): 8 µM (≈ 3.35 µg/mL)
